Screening results from PubChem.
NCF1 inh: p47phox (human) inhibition; P14598; p47phox/p22phox peptide binding, fluorescence polarization, 2 h; inhibition, % at 24.7 µM; 220,000 tested, 0.53% active;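 also: 0% = p47phox with labelled peptide and 100% = labelled peptide alone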
WT yeast gro inh: growth inhibition of WT yeast, mitochondrial fusion screen. mitochondrial fusion phenotypic screen, WT strain. inhibition, % at 10 µM. 190,000 tested, 2.1% active; in the data active = inhibition above about 58%; tested in S. cerevisiae
RBBP9 inh: blocks human serine hydrolase RBBP9 | inhibition, % at 7.94 µM | 220,000 tested, 0.2% active | recombinant RBBP9, FP-Rh probe fluorescence polarization | O75884;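 active = inhibition above the campaign mean of all tested compounds plus 3 SD, cut at about 14% in these data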;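 also: plate controls were DMSO wells with RBBP9 for no effect and wells lacking RBBP9 protein for full effect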
Target sequence (O75884 whole entry, looked up): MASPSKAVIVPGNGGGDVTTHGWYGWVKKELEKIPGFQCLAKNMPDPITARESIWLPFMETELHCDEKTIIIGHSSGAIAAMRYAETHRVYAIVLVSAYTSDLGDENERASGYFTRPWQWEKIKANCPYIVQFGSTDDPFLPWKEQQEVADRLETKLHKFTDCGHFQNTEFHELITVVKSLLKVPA
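Test system: recombinant human RBBP9. Quantity: 2.5 µM RBBP9 dispensing solution, before mixing. Detection: FP readout at 525/598 nm. Reagent: Serine-hydrolase probe FP-Rh, 375 nM pre-mixing. Measure: % inhibition. Control set: DMSO-treated enzyme wells and wells lacking RBBP9. Buffer or medium: Tris-NaCl-Pluronic buffer, pH 8.0. Times: preincubation 30 min plus labeling 45 min at 25 °C.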
eIF4E 4G PPI: blocks eIF4E binding to eIF4G; AID 782; 220,000 tested, 0.37% active; TR-FRET eIF4E-eIF4GI(517-606) binding, 2 h; inhibition, % at 21.7 µM;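 also: 0% = full FRET control wells and 100% = background wells lacking eIF4GI fragment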
14-3-3 Bad inh: disrupts binding of bovine 14-3-3 zeta to phospho-Bad peptide; P63103; TR-FRET 14-3-3zeta/Dy647-pBad peptide displacement, 1 h; inhibition, % at 21.7 µM; 220,000 tested, 0.71% active;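 active = inhibition above about 70%, limit read from the data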;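 also: 0% = full 14-3-3 plus peptide FRET controls and 100% = background without 14-3-3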
Target sequence (P63103 whole entry, looked up): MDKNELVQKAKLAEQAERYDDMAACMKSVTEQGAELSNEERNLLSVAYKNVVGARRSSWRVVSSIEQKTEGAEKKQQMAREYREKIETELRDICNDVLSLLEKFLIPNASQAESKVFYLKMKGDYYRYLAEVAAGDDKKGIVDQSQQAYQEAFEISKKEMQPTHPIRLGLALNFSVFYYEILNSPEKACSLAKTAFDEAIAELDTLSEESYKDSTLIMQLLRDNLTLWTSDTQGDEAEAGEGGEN
EBV gp42 block: EBV gp42 inhibition. Q1HVG2. Fluorescence polarization binding assay, mP read-out. inhibition, % (tested at 21.74 µM). 220,000 tested, 0.42% active; in the data active = inhibition above about 50%
Target sequence (Q1HVG2 whole entry, looked up): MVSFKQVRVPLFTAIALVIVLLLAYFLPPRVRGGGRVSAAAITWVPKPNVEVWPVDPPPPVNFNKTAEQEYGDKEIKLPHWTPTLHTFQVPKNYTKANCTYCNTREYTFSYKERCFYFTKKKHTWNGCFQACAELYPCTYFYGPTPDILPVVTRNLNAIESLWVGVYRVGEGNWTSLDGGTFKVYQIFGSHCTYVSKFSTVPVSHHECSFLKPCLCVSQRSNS
* hit, by the source's call; · = no result shown; [ ] = dose if it differs, or a comment. Shown are actives, neighbours in structure and some others; about 3.7% of the full set was active somewhere.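 The calls were made as follows, unless noted: active = inhibition above about 30% (limit read from the data); inactive = the rest.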

SMILES	NCF1 inh	WT yeast gro inh	RBBP9 inh	eIF4E 4G PPI	14-3-3 Bad inh	EBV gp42 block
CCOc1ccccc1NC(=S)NCCc1ccccc1	-6.7	74.2*	-7.1	-0.2	-2.8	-9.8
Cc1ccc(-c2csc3nnc(SCC(=O)Nc4nsc(-c5ccccc5)n4)n23)cc1	-4.0	26.5	-2.9	-16.2	19.0	-3.2
C/C(=N/OCC(=O)NCCCCCCNC(=O)CO/N=C(/C)c1cccs1)c1cccs1	-0.9	18.0	-8.0	-22.1	18.5	5.4
O=C(CCCc1c[nH]c2ccccc12)Nc1ccc(S(=O)(=O)Nc2ncccn2)cc1	-35.3	·	-5.8	-1.4	-7.2	-5.5
COc1ccc(/C=N/N(Cc2ccccc2)c2ccccc2)cc1O	-11.3	82.5*	-5.0	-2.8	-19.7	-5.8
CCOc1ccc(NC(=S)Nc2cccc3cnccc23)cc1	-3.0	58.1*	1.4	3.0	-0.1	-7.4
COC(=O)CN1C(c2cccc(Cl)c2)=Nc2ccc(Cl)cc2C1c1ccccc1 (stereo not drawn)	0.1	75.5*	-8.2	-0.1	5.2	22.7
COc1cc(CNC(C)c2ccccc2)cc(Cl)c1OCC(=O)Nc1ccccc1 (stereo not drawn)	-20.1	29.4	-7.6	1.7	-0.5	-11.1
CC1=NN(C(N)=S)C(=O)C1N=Nc1ccc(C)cc1C (stereo not drawn)	-14.8	69.9*	-2.7	8.6	2.2	-33.1
O=C(Cc1ccccc1)NNc1c2ccccc2nc2ccccc12	-1.3	59.4*	1.1	-2.9	-4.0	-3.4
CCOC(=O)N1CCN(C(=O)C(=O)NN)CC1	-7.1	-0.2	-5.3	4.1	-3.3	-13.8
Cc1c2cnn(CC(=O)Nc3c(F)c(F)cc(F)c3F)c(=O)c2c(C)n1Cc1ccccc1F	-59.7	-8.7	-19.5	31.8*	16.7	13.0
CC1CCN(C(=S)c2ccc(O)cc2)CC1	3.1	2.9	-1.5	-4.2	-9.6	-15.9
CC(=O)N1N=C(c2ccc(C)cc2)OC1c1ccc(C(C)C)cc1 (stereo not drawn)	-18.5	68.6*	0.5	10.8	-2.4	-9.5
CCN(CC(=O)Nc1cc(Cl)ccc1OC)CC(=O)NC1CCS(=O)(=O)C1 (stereo not drawn)	0.1	·	-1.5	3.2	73.9*	-9.5
COc1ccc(-c2csc3nc(C)nc(N4CCN(C(C)=O)CC4)c23)cc1OC	-2.0	2.0	-2.6	-4.0	-8.5	-3.2
CCOP(=O)(OCC)C(NC(=O)c1cc([N+](=O)[O-])cc([N+](=O)[O-])c1)C(F)(F)F (stereo not drawn)	1.9	-3.8	2.1	5.6	-6.9	-18.7
N#CC(c1cccc(Cl)c1)c1ccc2c(C(F)(F)F)cc(C(F)(F)F)nc2n1 (stereo not drawn)	-17.8	81.2*	3.1	3.3	-17.3	-17.6
CC(=O)Nc1ccc(NC(=O)CCNS(=O)(=O)c2cccc3nsnc23)cc1	-4.4	-7.4	-16.0	2.5	-1.4	-8.4
CC1CN(c2nc(-c3ccccc3)nc3ccccc23)CC(C)O1 (stereo not drawn)	-6.5	-5.7	-9.4	4.1	3.5	1.3
CC1CCN(Cc2nc(-c3ccccc3)no2)CC1	-9.6	-23.9	-9.3	2.0	75.7*	-37.5
Nc1ncnc2c1ncn2CCN1CCCCC1	-5.8	-4.0	-10.2	3.9	5.1	-21.7
CC(C)Cn1c(=O)c(C(=O)Nc2ccccc2S(N)(=O)=O)c(O)c2ccccc21	-6.0	72.9*	-3.3	-12.1	-6.0	-8.7
Cn1ccnc1SCC(=O)c1ccc(Br)cc1	-5.9	67.1*	-11.8	3.2	-15.6	-5.1
Cc1cccc(NC2=C/C(=N/S(=O)(=O)c3cccs3)c3ccccc3C2=O)c1	14.6	20.4	-1.3	-3.4	-0.9	12.3
SMILES	NCF1 inh	WT yeast gro inh	RBBP9 inh	eIF4E 4G PPI	14-3-3 Bad inh	EBV gp42 block
O=C(Nc1ccccc1N1CCCCC1)c1cccc([N+](=O)[O-])c1	-5.0	78.4*	-0.2	0.3	-15.1	-2.8
O=S(=O)([O-])CCC[n+]1c(SCCCS(=O)(=O)O)sc2ccc(Cl)cc21	-5.4	-16.9	0.5	15.0	92.5*[fluorescence artefact?]	-11.8
CCN(CCO)c1ccc(-n2c(N)c(C(=O)OC)c3nc4ccccc4nc32)cc1	17.7	4.6	-9.4	9.4	87.0*	14.9
Cc1ccc2c(CSc3nnc(C4CC4)n3N)cc(=O)oc2c1C	-8.4	95.9*	-7.3	-0.7	-7.1	-15.5
CCOc1ccccc1NC(=O)C(OC(=O)c1ccc(CC)cc1)c1ccccc1 (stereo not drawn)	-6.7	7.0	-0.9	-1.8	-9.0	-18.6
Cc1ccc(Nc2cc(C)nn2-c2nc(C)cc(C)n2)cc1	-2.9	75.0*	-5.6	-7.3	-11.5	-4.4
O=C(c1cccc(Cl)c1)N1CCCC(c2ccc(Cl)cc2)=N1	-13.3	78.4*	-2.6	3.2	-4.3	-11.0
COc1ccc(Cl)cc1S(=O)(=O)N1CCN(Cc2ccc3c(c2)OCO3)CC1	-9.6	65.4*	-4.2	-11.3	2.4	-14.0
COc1ccc(NS(=O)(=O)c2cccc(N/C(=N\S(=O)(=O)c3ccccc3)c3ccc(F)cc3)c2)cc1	-9.2	-22.2	-21.1	3.8	8.2	-12.4
Cc1cc2c(s1)c1cnn(CC(=O)NCCc3ccccc3)c(=O)c1n2C	30.5*	-18.3	-3.6	4.6	28.0	-20.1
c1ccc(CC2CCN(c3ncnc4sccc34)CC2)cc1	-11.9	63.4*	-14.4	-1.4	11.6	3.8
Cc1sc2ncnc(OCC(=O)N3CC(=O)Nc4ccccc43)c2c1C	-2.9	2.7	11.7	6.5	-10.3	-29.1
O=C(NC1CCCCNC1=O)c1ccc(Cl)cc1 (stereo not drawn)	-9.7	-18.7	-8.7	2.6	0.2	-13.9
CC1CCN(C(=O)Cn2c(=O)n(-c3ccc(F)cc3)c(=O)c3sccc32)CC1	-4.4	-1.5	0.3	3.7	-7.2	-18.6
CCn1c2ccccc2c2cc(/C=N/NC(=O)c3cccc(C)c3)ccc21	-7.9	73.3*	-0.7	-6.5	-3.7	-8.8
Cc1nn(-c2ccccc2)c(N)c1C1(O)C(=O)N(C(C)C)c2ccccc21 (stereo not drawn)	-12.6	4.8	-7.4	0.4	-20.2	-11.5
O=C(Cn1c(-c2ccccn2)nc2ccccc21)N/N=C/c1cccnc1	-2.5	·	-4.0	5.6	6.5	-24.6
Cc1ccc2[nH]c3c(c2c1)CN(C(=O)CN1c2ccc(F)cc2CCC1C)CC3 (stereo not drawn)	196.3*	-13.0	4.2	-10.4	-3.0	-9.5
CCOc1ccccc1NC(=O)C(=O)N/N=C/c1cc(Br)ccc1O	-25.2	-4.2	-7.6	-0.1	-10.9	0.8
Cc1cccc(NC(=O)c2ccc(COc3ccc(Cl)cc3Cl)o2)n1	-8.7	59.7*	-4.8	-2.6	-3.6	-7.1
CCCS(=O)(=O)c1c(S(=O)(=O)CCC)c2ccccn2c1C(=O)OC	-17.6	0.8	6.5	-1.6	-11.3	-7.5
CCOc1ccc(-n2c(SCC(=O)Nc3ccc(Br)cc3)nc3n[nH]c(C)c3c2=N)cc1	40.5*	2.3	-4.6	10.5	39.8	-6.6
Cc1cc(OCC(=O)Nc2ccc(F)c(F)c2)nc(C(C)C)n1	164.7*	7.2	4.2	-16.4	0.1	0.1
O=C(O)Cc1ccc(-n2cccc2)cc1	-26.1	-10.4	-5.5	19.3	28.2	-10.3
C/C(=N/NC(=O)CCc1c(C)n[nH]c1C)c1cccc([N+](=O)[O-])c1	4.0	·	-9.3	-2.1	-1.9	-8.6
